The format of data set [1] is in vivo, human. The note with it: plasma; midazolam 7.5 mg oral single dose alone, day 1.
A further data set concerns CYP3A4. Nature of the data set: Clinical drug-drug interaction: ratio. The note with it: (midazolam + tenapanor)/midazolam; tenapanor 15 mg twice daily; healthy volunteers. The format is in vivo, human.
A further data set concerns CYP2B6 mRNA. The data set can be described thus: CYP mRNA induction in HepaRG cell cultures. It counts as in vitro ADME, human. The note with it: 24 hours; for maximal increase in CYP2B6 mRNA levels relative to vehicle control: positive controls.
A short description of the next data set: Safety and tolerability. It counts as in vivo, human.
A further data set deals with T1, CYP1A2 (Homo sapiens, UniProt P05177).
T1 sequence (P05177 1-516): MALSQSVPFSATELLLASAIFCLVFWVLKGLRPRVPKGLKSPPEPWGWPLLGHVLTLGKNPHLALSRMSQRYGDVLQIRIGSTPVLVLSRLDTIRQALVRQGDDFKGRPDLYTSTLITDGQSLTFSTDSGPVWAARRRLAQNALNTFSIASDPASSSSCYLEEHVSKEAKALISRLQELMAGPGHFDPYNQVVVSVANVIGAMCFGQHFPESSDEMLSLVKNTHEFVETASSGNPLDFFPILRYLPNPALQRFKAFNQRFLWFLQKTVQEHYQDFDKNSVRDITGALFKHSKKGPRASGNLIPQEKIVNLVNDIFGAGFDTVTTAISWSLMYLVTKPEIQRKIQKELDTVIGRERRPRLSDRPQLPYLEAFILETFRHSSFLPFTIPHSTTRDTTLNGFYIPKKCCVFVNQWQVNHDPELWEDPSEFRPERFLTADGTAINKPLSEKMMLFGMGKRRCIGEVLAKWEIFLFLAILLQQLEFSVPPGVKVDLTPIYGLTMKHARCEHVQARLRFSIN
Nature of the data set: Reversible CYP inhibition in human liver microsomes, phenacetin marker. It counts as in vitro ADME. The note with it: probe phenacetin 30 μM (paracetamol formation). In a few lines:
(§1)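 A cocktail at or below KM was incubated 5 min at 37°C with NADPH in 150-donor pooled human liver microsomes: phenacetin 30 μM (CYP1A2), diclofenac 10 μM (CYP2C9), (S)-mephenytoin 35 μM (CYP2C19), bufuralol 5 μM (CYP2D6), midazolam 3 μM (CYP3A4/5). Test compound was run at 0.1–30 μM (six levels), in triplicate. TCA quench, then LC-MS/MS (MRM) of metabolites. IC50 was fitted from % of DMSO-control activity versus log concentration; inhibition only at top concentration was reported as >30 μM.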

In the next data set the test system is CYP3A4 mRNA. The note with it: HepaRG, 24 hours.
For data set [2] the following is noted: patients with CKD stage 5D on dialysis; in 387 of 390 serum samples; cited from earlier work.
Another data set concerns the target CYP2D6 (Homo sapiens, UniProt P10635). Nature of the data set: Reversible CYP inhibition in human liver microsomes, bufuralol marker. It counts as in vitro ADME. In a few lines:
as §1
On the technique in general: Liver microsomes are vesicles of endoplasmic reticulum, rich in cytochrome P450 enzymes.

The subject of a further data set is CYP3A4/5. The format is in vitro ADME. The note with it: human, human liver microsomes, probe midazolam 3 μM (1-OH-midazolam formation). The method in brief:
as §1

The target in the next data set is CYP2C9 (Homo sapiens, UniProt P11712). The data set can be described thus: Reversible CYP inhibition in human liver microsomes, diclofenac marker. It counts as in vitro ADME. The method in brief: as §1
CYP2C9, sequence (P11712 whole entry): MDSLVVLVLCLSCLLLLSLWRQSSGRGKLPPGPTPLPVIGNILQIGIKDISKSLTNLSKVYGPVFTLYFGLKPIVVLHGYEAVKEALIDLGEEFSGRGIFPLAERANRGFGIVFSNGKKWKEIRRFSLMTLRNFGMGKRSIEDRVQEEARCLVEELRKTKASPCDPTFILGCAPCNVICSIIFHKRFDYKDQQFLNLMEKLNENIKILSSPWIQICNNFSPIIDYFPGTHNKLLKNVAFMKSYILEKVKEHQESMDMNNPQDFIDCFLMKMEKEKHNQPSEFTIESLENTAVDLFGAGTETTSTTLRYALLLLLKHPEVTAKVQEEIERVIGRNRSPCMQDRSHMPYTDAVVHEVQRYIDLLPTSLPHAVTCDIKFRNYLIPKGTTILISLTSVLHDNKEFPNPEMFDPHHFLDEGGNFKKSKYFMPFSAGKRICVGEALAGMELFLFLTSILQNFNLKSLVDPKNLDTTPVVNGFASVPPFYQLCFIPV
In a further data set the target is T2, CYP2C8 (Homo sapiens, UniProt P10632).
T2 sequence (P10632 1-490): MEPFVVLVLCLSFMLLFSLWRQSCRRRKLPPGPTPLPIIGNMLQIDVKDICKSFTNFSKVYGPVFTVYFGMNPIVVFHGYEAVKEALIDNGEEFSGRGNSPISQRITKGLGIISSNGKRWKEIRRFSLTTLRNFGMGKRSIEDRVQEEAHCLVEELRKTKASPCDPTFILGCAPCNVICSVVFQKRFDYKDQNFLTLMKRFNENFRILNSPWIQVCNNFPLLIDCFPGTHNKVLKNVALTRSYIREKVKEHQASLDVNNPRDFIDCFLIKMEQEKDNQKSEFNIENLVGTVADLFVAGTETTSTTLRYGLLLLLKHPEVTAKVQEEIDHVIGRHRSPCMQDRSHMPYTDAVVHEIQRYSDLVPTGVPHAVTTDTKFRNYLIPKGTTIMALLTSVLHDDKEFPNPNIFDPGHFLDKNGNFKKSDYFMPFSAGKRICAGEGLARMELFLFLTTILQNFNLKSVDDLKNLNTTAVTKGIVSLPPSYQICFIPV
The data set can be described thus: Reversible CYP inhibition in human liver microsomes, amodiaquine marker. It counts as in vitro ADME. In a few lines: (§2)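 Pooled human liver microsomes (150 donors) with NADPH, 10 min at 37°C, using a substrate cocktail at or below KM: bupropion 80 μM (CYP2B6), amodiaquine 2 μM (CYP2C8), nifedipine 25 μM. Test compound was run at six levels, 0.1–30 μM, in triplicate. TCA quench, then metabolite by LC-MS/MS (MRM). IC50 came from a fit of % DMSO-control activity against log concentration; inhibition only at 30 μM was reported as >30 μM.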

A further data set deals with HepaRG cells. The data set can be described thus: Cytotoxicity in the HepaRG induction experiments. The format is cell-based, human.
A further data set deals with T3, CYP2B6 (Homo sapiens, UniProt P20813).
T3 sequence (P20813 1-491): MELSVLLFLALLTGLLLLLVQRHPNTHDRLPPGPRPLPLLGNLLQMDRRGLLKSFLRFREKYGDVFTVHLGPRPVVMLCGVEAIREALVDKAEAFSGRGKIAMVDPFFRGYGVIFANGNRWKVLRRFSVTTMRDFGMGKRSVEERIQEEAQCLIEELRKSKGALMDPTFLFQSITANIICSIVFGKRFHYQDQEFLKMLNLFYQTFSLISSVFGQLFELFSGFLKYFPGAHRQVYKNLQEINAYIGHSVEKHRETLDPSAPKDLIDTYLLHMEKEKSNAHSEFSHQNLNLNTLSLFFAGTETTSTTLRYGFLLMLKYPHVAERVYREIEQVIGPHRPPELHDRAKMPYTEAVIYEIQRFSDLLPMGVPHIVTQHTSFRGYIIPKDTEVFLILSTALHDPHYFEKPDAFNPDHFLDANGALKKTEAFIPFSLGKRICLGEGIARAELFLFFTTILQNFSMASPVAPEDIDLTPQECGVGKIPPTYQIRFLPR
The data set can be described thus: Reversible CYP inhibition in human liver microsomes, bupropion marker. The format is in vitro ADME. The method in brief:
as §2

Another data set concerns the target CYP2C19 (Homo sapiens, UniProt P33261). Nature of the data set: Reversible CYP inhibition in human liver microsomes. The format is in vitro ADME. In a few lines: as §1
A further data set has as its system CYP1A2 mRNA. The data set can be described thus: CYP mRNA induction in HepaRG cell cultures. The format is in vitro ADME, human. The note with it: 24 hours.
The mark [3] stands for this setting: tenapanor 15 mg twice daily alone.
Setting [4] is: concentrations of up to 20 μM, all experiments.

“And” between values parts separate entries of the source, which are not always exact repeats. Equal entries are not always repeated.

CYP2C19, sequence (P33261 whole entry): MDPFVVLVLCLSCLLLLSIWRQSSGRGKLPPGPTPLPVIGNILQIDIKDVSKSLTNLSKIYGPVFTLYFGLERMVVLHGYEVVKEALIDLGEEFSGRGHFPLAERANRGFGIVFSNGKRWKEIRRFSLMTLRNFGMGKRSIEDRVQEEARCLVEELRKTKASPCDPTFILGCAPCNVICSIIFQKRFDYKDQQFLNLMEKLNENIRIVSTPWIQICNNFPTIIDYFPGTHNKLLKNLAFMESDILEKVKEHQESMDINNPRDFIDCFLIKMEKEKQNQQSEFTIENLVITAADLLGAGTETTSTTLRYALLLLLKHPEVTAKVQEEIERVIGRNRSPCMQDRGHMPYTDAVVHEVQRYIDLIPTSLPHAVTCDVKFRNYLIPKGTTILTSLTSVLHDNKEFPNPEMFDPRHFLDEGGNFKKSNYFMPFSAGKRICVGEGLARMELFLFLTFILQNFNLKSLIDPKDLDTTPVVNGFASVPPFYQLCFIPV
CYP2D6, sequence (P10635 whole entry): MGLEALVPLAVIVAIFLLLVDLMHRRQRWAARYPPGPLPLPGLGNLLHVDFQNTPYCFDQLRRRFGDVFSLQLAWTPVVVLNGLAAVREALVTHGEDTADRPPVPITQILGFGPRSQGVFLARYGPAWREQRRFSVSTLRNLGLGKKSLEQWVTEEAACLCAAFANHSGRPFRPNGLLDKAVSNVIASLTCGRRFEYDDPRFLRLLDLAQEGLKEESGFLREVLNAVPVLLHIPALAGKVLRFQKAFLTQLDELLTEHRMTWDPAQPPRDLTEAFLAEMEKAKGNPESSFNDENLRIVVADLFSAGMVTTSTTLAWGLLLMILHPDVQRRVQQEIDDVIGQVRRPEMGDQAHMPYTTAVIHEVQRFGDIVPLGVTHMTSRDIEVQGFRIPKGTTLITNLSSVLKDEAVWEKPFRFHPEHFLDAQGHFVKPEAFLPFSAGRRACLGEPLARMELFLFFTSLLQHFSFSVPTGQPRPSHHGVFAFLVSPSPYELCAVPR

In the case of `OCc1ncc2n1-c1ccc(Cl)cc1C(c1ccccc1F)=NC2` [1‐OH‐midazolam], in [1], the “AUC0-t, arithmetic mean (SD)” value was 52.1 (29.7) ng·h/mL; the “AUC0-t, geometric mean (GCV%)” value is 47.2 (43.1) ng·h/mL; the “AUC, arithmetic mean (SD)” value is on record as 54.1 (31.6) ng·h/mL; the “AUC, geometric mean (GCV%)” value was 48.8 (43.6) ng·h/mL. For the same compound, in [1], the “Cmax, arithmetic mean (SD)” value is 26.6 (12.0) ng/mL; the “Cmax, geometric mean (GCV%)” value is given as 24.1 (47.8) ng/mL; the “t1/2, arithmetic mean (SD)” value is 5.14 (2.22) h; the “t1/2, geometric mean (GCV%)” value is given as 4.64 (50.0) h. Besides, the “tmax, median (range)” value in data set [1] is on record as 0.50 (0.25‐0.55) h. Further, in the data set on CYP3A4, the “AUC0-t ratio (90%CI), geometric least-squares means” value (“AUC0-t ratio (90%CI)” below) is 110 (104‐116) %; the “AUC ratio (90%CI), geometric least-squares means” value (from here on “AUC ratio (90%CI)”) was 110 (103‐116) %; the “Cmax ratio (90%CI), geometric least-squares means” value (“Cmax ratio (90%CI)” below) is recorded as 103 (87.2‐122) %.

On to `Cc1ncc2n1-c1ccc(Cl)cc1C(c1ccccc1F)=NC2O` (centres unmarked) [4‐OH‐midazolam], for which, in data set [1], the “AUC0-t, arithmetic mean (SD)” value is listed as 5.65 (1.50) ng·h/mL; the “AUC0-t, geometric mean (GCV%)” value is on record as 5.47 (26.9) ng·h/mL; the “AUC, arithmetic mean (SD)” value was 6.14 (1.56) ng·h/mL; the “AUC, geometric mean (GCV%)” value is given as 5.96 (25.3) ng·h/mL. In data set [1], the “Cmax, arithmetic mean (SD)” value is 2.11 (0.757) ng/mL; the “Cmax, geometric mean (GCV%)” value was 1.99 (37.6) ng/mL; the “t1/2, arithmetic mean (SD)” value is 2.48 (0.820) h; the “t1/2, geometric mean (GCV%)” value was 2.37 (30.2) h. Further, the “tmax, median (range)” value in [1] is given as 0.50 (0.25‐1.02) h. In the data set on CYP3A4, the “AUC0-t ratio (90%CI)” value is 106 (99.1‐113) %; the “AUC ratio (90%CI)” value is reported as 105 (98.7‐111) %; the “Cmax ratio (90%CI)” value is 105 (90.5‐122) %.

In the case of `Clc1ccc(-c2nc3sccn3c2C=NOCc2ccc(Cl)c(Cl)c2)cc1` [CITCO, 6‐[4‐chlorophenyl]imidazo[2,1‐b][1,3]thiazole‐5‐carbaldehyde O‐[3,4‐dichlorobenzyl]oxime], the “maximal increase in CYP2B6 mRNA levels relative to vehicle control” value with CYP2B6 mRNA is 13.2 fold.

In the case of `Cc1ncc2n1-c1ccc(Cl)cc1C(c1ccccc1F)=NC2` [Midazolam, midazolam, reference compound], in “Safety and tolerability” (healthy volunteers), the somnolence is 27/28 and the “volunteers reporting at least 1 AE” value is 27/28. In addition, the “tmax, median (range)” value in [1] was 0.50 (0.25‐0.55) h. Further, in the data set with CYP3A4, the “AUC0-t ratio (90%CI)” value is reported as 106 (100‐113) %; the “AUC ratio (90%CI)” value was 107% and 107 (101‐113) %; the “Cmax ratio (90%CI)” value was 104% and 104 (89.6‐122) %.

For orientation: IC50 means the concentration at which inhibition is half-maximal. The low end stands for inhibition by little substance, the high end for a need for much substance. Turning to `CN1Cc2c(Cl)cc(Cl)cc2[C@H](c2cccc(S(=O)(=O)NCCOCCOCCNC(=O)NCCCCNC(=O)NCCOCCOCCNS(=O)(=O)c3cccc([C@@H]4CN(C)Cc5c(Cl)cc(Cl)cc54)c3)c2)C1` [Tenapanor], the IC50 at 5 min on CYP1A2 was over 30 µM; with CYP3A4/5, 0.402 ± 0.032 µM. For the same compound, in the data set on CYP3A4 mRNA (1 of 4 experiments), the “CYP3A4 mRNA induction as % of the positive control response” value is recorded as 16.8%. The “induction of CYP3A4 mRNA expression” value in the data set on CYP3A4 mRNA (1 of 4 experiments) is reported as “up to 5.85 fold”. Moreover, the “influence on CYP3A4 mRNA levels” value with CYP3A4 mRNA (3 of 4 experiments) is on record as “not observed to influence”. Moreover, the serum tenapanor result in data set [2] was “below the limit of quantification”. In the data set “Safety and tolerability” (healthy volunteers), the “volunteers reporting at least 1 AE” value is 9/27. In the data set “Safety and tolerability” (setting [3]), this compound had an abdominal pain of 1 n. Moreover, the abnormal gastrointestinal sounds in the data set “Safety and tolerability” (setting [3]) is recorded as 2 n. The same compound yielded a defecation urgency in “Safety and tolerability” (setting [3]) of 1 n. Also, the dizziness in “Safety and tolerability” (setting [3]) stood at 2 n. In addition, the “hypertrophy of tongue papillae” value in “Safety and tolerability” (setting [3]) was found to be 1 n. The compound also registered a gastrointestinal disorders in “Safety and tolerability” (tenapanor 15 mg twice daily alone, of the 9 volunteers who reported AEs) of 5 volunteers. The IC50 is 3.26 ± 0.54 µM against CYP2D6; 14.2 ± 3.2 µM at CYP2C9; 10.4 ± 3 µM against CYP2C8; 15.4 ± 7.5 µM against CYP2B6; over 30 µM on CYP2C19. In addition, the “cytotoxicity to HepaRG cells” value in the data set on HepaRG cells (20 μM) is “not”; with HepaRG cells (50 μM), “cytotoxic”. Besides, at CYP2C19 (human liver microsomes, S-mephenytoin 35 μM to 4-OH-mephenytoin), the “Tenapanor IC50 (n = 3)” value was “No IC50 could be determined”. Besides, the “induction of CYP2B6 mRNA expression” value in the data set with CYP2B6 mRNA (setting [4]) is recorded as “did not induce”. Besides, the “induction of CYP1A2 mRNA expression” value with CYP1A2 mRNA (setting [4]) was “did not induce”.

On to `COc1ccc2[nH]c([S+]([O-])Cc3ncc(C)c(OC)c3C)nc2c1` (centres unmarked) [omeprazole, reference compound], for which, in the data set on CYP1A2 mRNA (positive control), the “maximal increase in CYP1A2 mRNA levels relative to vehicle control” value is reported as 32.0 fold.

For `CCC1(c2ccccc2)C(=O)NC(=O)NC1=O` [phenobarbital], the “maximal increase in CYP2B6 mRNA levels relative to vehicle control” value in the data set on CYP2B6 mRNA stood at 17.0 fold.

The values above are taken from paper PMC5599994 (Clinical Pharmacology in Drug Development, 2017).
